Source: ChEMBL document CHEMBL1944562, “Design, synthesis of some new (2-aminothiazol-4-yl)methylester derivatives as possible antimicrobial and antitubercular agents” (2012)
Converted amounts (≈) assume the structure as drawn.

Tests used:
Type in all cases: functional
[1] = system: Pseudomonas aeruginosa; assay: Antibacterial activity against Pseudomonas aeruginosa ATCC 27853 after 16 to 18 hrs by […]
[2] = system: Escherichia coli; assay: Antibacterial activity against Escherichia coli ATCC 25922 at MIC after 3 to 4 days
Method in brief: (§1)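 Agar well diffusion on seeded agar plates, 20 mL agar per dish, dried 1 h at 37 °C. Wells punched and loaded with test compound in DMSO at its MIC. DMSO-only control. Plates run in triplicate and kept 3-4 days at 37 °C. Inhibition zone diameter measured.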

[3] = system: Mycobacterium tuberculosis; assay: Antitubercular activity against Mycobacterium tuberculosis H37Rv after 7 days by resazurin assay; conditions: 168 h
Method in brief: (§2)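 M. tuberculosis H37Rv ATCC 27294 grown in Middlebrook 7H9 broth with 10% OADC and adjusted to McFarland 2. Culture was diluted 1:4 into fresh medium. Compounds came from 2 mg/mL DMF stocks, screened first at 1, 10 and 100, then at 0.3125–5. DMF-only controls were included. After 7 days at 37 °C, 0.01% resazurin was added; a blue-to-pink change marked growth, and the MIC was read.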

[4] = system: Escherichia coli; assay: Antibacterial activity against Escherichia coli ATCC 25922 after 16 to 18 hrs by […]
[5] = system: Candida albicans; assay: Antifungal activity against Candida albicans at MIC after 3 to 4 days
Method in brief: (§3)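 Fungal suspension made by transferring a loopful of culture to 3 mL saline and seeding agar plates, 20 mL agar per dish, dried 1 h at 37 °C. Punched wells loaded with test compound in DMSO at its MIC. DMSO-only control. Triplicate plates held 3-4 days at 37 °C. Inhibition zone diameter measured.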

[6] = system: Candida albicans; assay: Antifungal activity against Candida albicans after 3 to 4 days by serial plate dilution method
[7] = system: Aspergillus fumigatus; assay: Antifungal activity against Aspergillus fumigatus NCIM N0.902 at MIC after 3 to 4 days; method in brief: as §3
[8] = system: Klebsiella pneumoniae; assay: Antibacterial activity against Klebsiella pneumoniae after 16 to 18 hrs by […]
[9] = system: Aspergillus flavus; assay: Antifungal activity against Aspergillus flavus NCIM N0.524 after 3 to 4 days by serial plate dilution method
[10] = system: Mycobacterium tuberculosis; assay: Antitubercular activity against Mycobacterium tuberculosis H37Rv assessed as growth inhibition after 7 days by resazurin assay; method in brief: as §2
[11] = system: Trichophyton mentagrophytes; assay: Antifungal activity against Trichophyton mentagrophytes at MIC after 3 to 4 days; method in brief: as §3
[12] = system: Aspergillus flavus; assay: Antifungal activity against Aspergillus flavus NCIM N0.524 at MIC after 3 to 4 days; method in brief: as §3
[13] = system: Bacillus subtilis; assay: Antibacterial activity against Bacillus subtilis at MIC after 3 to 4 days; method in brief: as §1
[14] = system: Aspergillus fumigatus; assay: Antifungal activity against Aspergillus fumigatus NCIM N0.902 after 3 to 4 days by serial plate dilution method
[15] = system: Talaromyces marneffei; assay: Antifungal activity against Penicillium marneffei after 3 to 4 days by serial plate dilution method
[16] = system: Staphylococcus aureus; assay: Antibacterial activity against Staphylococcus aureus ATCC 25923 at […] after 3 to 4 days; method in brief: as §1
[17] = system: Mycolicibacterium smegmatis; assay: Antitubercular activity against Mycobacterium smegmatis ATCC 19420 after 7 days by resazurin assay; conditions: ATCC 19420, 168 h
Method in brief: (§4)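 Middlebrook 7H9 broth with 10% OADC, culture adjusted to McFarland 2. 50 µL culture added to 150 µL fresh medium. Stocks at 2 mg/mL in DMF, tested first at 1, 10 and 100 µg/mL, then at 0.3125-5 µg/mL. DMF controls. After 7 days at 37 °C, 0.01% resazurin added. Blue-to-pink change read for MIC.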

[18] = system: Trichophyton mentagrophytes; assay: Antifungal activity against Trichophyton mentagrophytes after 3 to 4 days by serial plate dilution method
[19] = system: Talaromyces marneffei; assay: Antifungal activity against Penicillium marneffei at MIC after 3 to 4 days; method in brief: as §3
[20] = system: Staphylococcus aureus; assay: Antibacterial activity against Staphylococcus aureus ATCC 25923 after 16 to 18 hrs by serial plate dilution method
[21] = system: Pseudomonas aeruginosa; assay: Antibacterial activity against Pseudomonas aeruginosa ATCC 27853 at MIC after 3 to 4 days; method in brief: as §1
[22] = system: Klebsiella pneumoniae; assay: Antibacterial activity against Klebsiella pneumoniae at MIC after 3 to 4 days; method in brief: as §1
[23] = system: Mycolicibacterium fortuitum; assay: Antitubercular activity against Mycobacterium fortuitum ATCC 19542 after 7 days by resazurin assay; conditions: ATCC 19542, 168 h; method in brief: as §4
[24] = system: Bacillus subtilis; assay: Antibacterial activity against Bacillus subtilis after 16 to 18 hrs by […]

Row | Compound | MIC [1] | diameter of the inhibition zone (DIZ) [2] | MIC [3] | MIC [4] | diameter of the inhibition zone (DIZ) [5] | MIC [6] | diameter of the inhibition zone (DIZ) [7] | MIC [8] | MIC [9] | growth inhibition (GI) [10] | diameter of the inhibition zone (DIZ) [11] | diameter of the inhibition zone (DIZ) [12] | diameter of the inhibition zone (DIZ) [13] | MIC [14] | MIC [15] | diameter of the inhibition zone (DIZ) [16] | MIC [17] | MIC [18] | diameter of the inhibition zone (DIZ) [19] | MIC [20] | also measured
1 | Nc1nc(COC(=O)c2c(Cl)cc(Cl)cc2Cl)cs1 | 25 µg/mL (≈ 74 µM) | <10 mm | 10 µg/mL (≈ 29.6 µM) | 25 µg/mL (≈ 74 µM) | 16 mm | 6.25 µg/mL (≈ 18.5 µM) | 16 mm | 12.5 µg/mL (≈ 37 µM) | 6.25 µg/mL (≈ 18.5 µM) | <90% | 16 mm | 16 mm | 16 mm | 6.25 µg/mL (≈ 18.5 µM) | 6.25 µg/mL (≈ 18.5 µM) | 16 mm | > 100 µg/mL | 6.25 µg/mL (≈ 18.5 µM) | 16 mm | 6.25 µg/mL (≈ 18.5 µM) | diameter of the inhibition zone (DIZ) [21]: <10 mm; diameter of the inhibition zone (DIZ) [22]: 11 mm; MIC [23]: > 100 µg/mL; MIC [24]: 6.25 µg/mL (≈ 18.5 µM)
2 | N#CCCc1cccc(C(=O)OCc2csc(N)n2)c1 | 6.25 µg/mL (≈ 21.8 µM) | 16 mm | 0.625 µg/mL (≈ 2.18 µM) | 6.25 µg/mL (≈ 21.8 µM) | 11 mm | 12.5 µg/mL (≈ 43.5 µM) | <10 mm | 12.5 µg/mL (≈ 43.5 µM) | 6.25 µg/mL (≈ 21.8 µM) | 95% | <10 mm | 16 mm | 16 mm | 25 µg/mL (≈ 87 µM) | 6.25 µg/mL (≈ 21.8 µM) | 16 mm | 1 µg/mL (≈ 3.48 µM) | 25 µg/mL (≈ 87 µM) | 16 mm | 6.25 µg/mL (≈ 21.8 µM) | diameter of the inhibition zone (DIZ) [21]: 16 mm; diameter of the inhibition zone (DIZ) [22]: 11 mm; MIC [23]: 10 µg/mL (≈ 34.8 µM); MIC [24]: 6.25 µg/mL (≈ 21.8 µM)
3 | Nc1nc(COC(=O)c2ccc([N+](=O)[O-])cc2)cs1 | 12.5 µg/mL (≈ 44.8 µM) | 11 mm | 1 µg/mL (≈ 3.58 µM) | 12.5 µg/mL (≈ 44.8 µM) | 16 mm | 6.25 µg/mL (≈ 22.4 µM) | 16 mm | 6.25 µg/mL (≈ 22.4 µM) | 6.25 µg/mL (≈ 22.4 µM) | 90% | 16 mm | 16 mm | 10 mm | 6.25 µg/mL (≈ 22.4 µM) | 6.25 µg/mL (≈ 22.4 µM) | <10 mm | 10 µg/mL (≈ 35.8 µM) | 6.25 µg/mL (≈ 22.4 µM) | 16 mm | 25 µg/mL (≈ 89.5 µM) | diameter of the inhibition zone (DIZ) [21]: 10 mm; diameter of the inhibition zone (DIZ) [22]: 16 mm; MIC [23]: 10 µg/mL (≈ 35.8 µM); MIC [24]: 12.5 µg/mL (≈ 44.8 µM)
4 | Nc1nc(COC(=O)c2cc(F)cc(C(F)(F)F)c2)cs1 | 12.5 µg/mL (≈ 39 µM) | <10 mm | 1 µg/mL (≈ 3.12 µM) | 25 µg/mL (≈ 78.1 µM) | 16 mm | 6.25 µg/mL (≈ 19.5 µM) | 16 mm | 25 µg/mL (≈ 78.1 µM) | 6.25 µg/mL (≈ 19.5 µM) | 90% | 16 mm | 16 mm | 11 mm | 6.25 µg/mL (≈ 19.5 µM) | 6.25 µg/mL (≈ 19.5 µM) | 11 mm | > 100 µg/mL | 6.25 µg/mL (≈ 19.5 µM) | 16 mm | 12.5 µg/mL (≈ 39 µM) | diameter of the inhibition zone (DIZ) [21]: 11 mm; diameter of the inhibition zone (DIZ) [22]: <10 mm; MIC [23]: 10 µg/mL (≈ 31.2 µM); MIC [24]: 12.5 µg/mL (≈ 39 µM)
5 | Nc1nc(COC(=O)C2(c3ccc(Cl)cc3)CC2)cs1 | 12.5 µg/mL (≈ 40.5 µM) | 16 mm | 1 µg/mL (≈ 3.24 µM) | 6.25 µg/mL (≈ 20.2 µM) | <10 mm | 25 µg/mL (≈ 81 µM) | <10 mm | 6.25 µg/mL (≈ 20.2 µM) | 25 µg/mL (≈ 81 µM) | 90% | <10 mm | <10 mm | 11 mm | 25 µg/mL (≈ 81 µM) | 25 µg/mL (≈ 81 µM) | 11 mm | 1 µg/mL (≈ 3.24 µM) | 25 µg/mL (≈ 81 µM) | <10 mm | 12.5 µg/mL (≈ 40.5 µM) | diameter of the inhibition zone (DIZ) [21]: 11 mm; diameter of the inhibition zone (DIZ) [22]: 16 mm; MIC [23]: 1.25 µg/mL (≈ 4.05 µM); MIC [24]: 12.5 µg/mL (≈ 40.5 µM)
6 | Nc1nc(COC(=O)Cc2cccc(C(F)(F)F)c2)cs1 | 6.25 µg/mL (≈ 19.8 µM) | 16 mm | 0.625 µg/mL (≈ 1.98 µM) | 6.25 µg/mL (≈ 19.8 µM) | <10 mm | 25 µg/mL (≈ 79 µM) | 11 mm | 12.5 µg/mL (≈ 39.5 µM) | 12.5 µg/mL (≈ 39.5 µM) | 95% | 11 mm | 11 mm | 16 mm | 12.5 µg/mL (≈ 39.5 µM) | 25 µg/mL (≈ 79 µM) | 16 mm | 10 µg/mL (≈ 31.6 µM) | 12.5 µg/mL (≈ 39.5 µM) | <10 mm | 6.25 µg/mL (≈ 19.8 µM) | diameter of the inhibition zone (DIZ) [21]: 16 mm; diameter of the inhibition zone (DIZ) [22]: 11 mm; MIC [23]: 10 µg/mL (≈ 31.6 µM); MIC [24]: 6.25 µg/mL (≈ 19.8 µM)
